Screens from PubChem.
ABCB1 inh: inhibitors of human ABCB1 transporter, ABCG2 counter-screen. inhibition, % at 6.6 µM. 190,000 compounds, 0.067% hits. AID 1326. CCRF-Adr cells, JC-1 efflux, flow cytometry; in the data active means inhibition above about 40%;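 further: higher value means more JC-1 retained so stronger ABCB1 efflux block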
MEKK2 WT-MEK5: raises or lowers MEK5 binding to wildtype human MEKK2 PB1 domain; bead flow cytometry, Alexa488-MEK5 binding to MEKK2 WT; actives lie on both sides; binding response (% of control), % at 10 µM; Q9Y2U5; 290,000 compounds, 1.1% hits; AID 1531; in the data active means binding response below about 67% or above about 130%
ABCG2 block: human ABCG2 inhibition, ABCB1 as counter-screen; 190,000 compounds, 0.1% hits; IgMXP3 cells, JC-1 efflux, flow cytometry; inhibition, % at 6.6 µM;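 active means inhibition above 80%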
Target sequence (Q9UNQ0 whole entry, looked up): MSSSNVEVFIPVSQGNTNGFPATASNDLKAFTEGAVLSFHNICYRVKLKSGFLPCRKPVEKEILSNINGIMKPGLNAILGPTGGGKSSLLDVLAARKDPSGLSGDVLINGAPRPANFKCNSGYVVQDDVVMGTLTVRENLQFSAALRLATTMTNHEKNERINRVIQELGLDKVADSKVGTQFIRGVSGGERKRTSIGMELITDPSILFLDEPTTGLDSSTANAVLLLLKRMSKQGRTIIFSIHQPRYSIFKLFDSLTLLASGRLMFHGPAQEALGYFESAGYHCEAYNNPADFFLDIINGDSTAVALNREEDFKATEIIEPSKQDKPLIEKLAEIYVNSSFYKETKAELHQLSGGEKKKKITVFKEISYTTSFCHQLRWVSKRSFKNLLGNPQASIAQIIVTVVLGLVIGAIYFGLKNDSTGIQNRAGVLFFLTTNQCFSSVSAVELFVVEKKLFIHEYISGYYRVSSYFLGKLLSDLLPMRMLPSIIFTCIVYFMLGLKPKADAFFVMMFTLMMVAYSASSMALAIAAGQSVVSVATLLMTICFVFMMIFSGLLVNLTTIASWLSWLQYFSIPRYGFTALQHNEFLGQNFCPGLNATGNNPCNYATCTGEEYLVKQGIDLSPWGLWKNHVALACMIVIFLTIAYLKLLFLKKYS
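Assay system – ABCG2 IgMXP3 and barcoded ABCB1 CCRF-Adr cell mix · Input – 3 million cells/mL in well · Reagent – JC-1 fluorescent substrate · Compound – single test compound dose, 6.6 µM final · Timing – 10 min exposure at 25 °C with rotation, no wash · Detection – flow cytometry of retained JC-1 fluorescence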
MEKK3 PB1 HTS: modulators (inhibitors or enhancers) of MEK5 binding to human MEKK3 PB1 domain | Q99759 | bead-based flow cytometry, Alexa488-MEK5 binding to MEKK3; actives lie on both sides; 0 = blocked by unlabeled MEK5, 100 = vehicle | binding response (% of control), % at 10 µM | 290,000 compounds, 1.4% hits;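 active means binding response more than 3 SD above or below the average of its plate-row segment, actives on both sides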;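 further: Alexa488 bead fluorescence after subtracting the streptavidin-only scavenger bead signal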
MEKK2 mut-MEK5: signal of MEK5 binding to mutant human MEKK2 PB1 domain. bead flow cytometry, Alexa488-MEK5 binding to MEKK2 mutant. 290,000 compounds, 0.35% hits. percent response, % at 10 µM; in the data active means percent response above about 24%, passing the limit was not always enough
MEKK2wt confirm: raises or lowers MEK5 binding to wildtype human MEKK2, retest | 5,900 compounds, 2.4% hits | shares compounds with MEKK3 PB1 HTS | binding response (% of control), % at 10 µM | AID 1892 | bead flow cytometry, Alexa488-MEK5 binding to MEKK2 WT; actives lie on both sides; in the data active means binding response below about 16% or above about 210%; inactive means in between
MEKK2mut-MEK5: signal of MEK5 binding to mutant human MEKK2, retest | shares compounds with MEKK3 PB1 HTS | 5,900 compounds, 2% hits | bead flow cytometry, Alexa488-MEK5 binding to MEKK2 mutant | AID 1893 | percent response, % at 10 µM; in the data active means percent response mostly above about 71%, no sharp cut-off; inactive means mostly below about 38%;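 further: higher means compound restores mutant binding toward wildtype level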
MEKK3 confirm: MEKK3-MEK5 PB1 inhibition, single concentration confirmation | AID 1894 | binding response (% of control), % at 10 µM | bead flow cytometry, Alexa488-MEK5 binding to MEKK3; stronger effect = lower value | shares compounds with MEKK3 PB1 HTS | 5,900 compounds, 1.8% hits;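 active means binding response below 72% of control, or above a set upper limit, though filed actives all read lower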
Of the large screens only hits and unclear results are named; the others gave an inactive call (follow-up assays come after a bar, where shown); [ ] = another dose, or the depositor's remark. In the library only some 2.3% were active in any assay of this set; here they are far more common.

Cc1ccc(Cn2c(=N)n(CC(=O)c3ccc([N+](=O)[O-])cc3)c3ccccc32)cc1	MEKK2 WT-MEK5 153, MEKK2 mut-MEK5 60 | MEKK2wt confirm inactive | MEKK2mut-MEK5 inactive | MEKK3 confirm inactive
Cn1c(CNc2ccc(Cl)cc2)nc2ccccc21	none
O=C(OCc1ccccc1)/C(=C/c1ccc(Cl)cc1)NC(=O)c1ccccc1Cl	MEKK2 mut-MEK5 24.0 | MEKK2wt confirm inactive | MEKK2mut-MEK5 inactive | MEKK3 confirm inactive
Cc1ccc(S(=O)(=O)NC(Cc2ccccc2)C(=O)O)cc1 (configuration not stated)	MEKK2 WT-MEK5 -3.0[inhibitor], MEKK3 PB1 HTS 1.0[inhibitor] | MEKK2wt confirm inactive | MEKK2mut-MEK5 inactive | MEKK3 confirm inactive
Cc1cc(NC(=O)c2cc(-c3ccc(OC(C)C)cc3)nc3ccccc23)no1	none (no result: ABCB1 inh, ABCG2 block)
CSc1scc2c1-c1nc(SCC(=O)C(C)(C)C)ncc1CC2	MEKK3 PB1 HTS 66.0[inhibitor] (no result: ABCB1 inh, ABCG2 block) | MEKK2wt confirm inactive | MEKK2mut-MEK5 inactive | MEKK3 confirm inactive
O=C(CN1C(=O)COc2ccccc21)c1cccc(Cl)c1	none
CS(=O)(=O)N(CC(=O)N1CCCCCC1)c1cc(Cl)ccc1Cl	none (no result: ABCB1 inh, ABCG2 block)
S=C(NCCCN1CCOCC1)Nc1ccc(Cl)c(Cl)c1	MEKK3 PB1 HTS 63[inhibitor] | MEKK2wt confirm inactive | MEKK2mut-MEK5 inactive | MEKK3 confirm inactive
Cc1nn(CC(=O)N2CCN(c3cccc(C(F)(F)F)c3)CC2)c(=O)c2cccn12	none (no result: ABCB1 inh, ABCG2 block)
CC(NCC(O)COCCC12CC3CC(CC(C3)C1)C2)c1ccccc1 (configuration not stated)	MEKK2 WT-MEK5 139.0 | MEKK2wt confirm inactive | MEKK2mut-MEK5 inactive | MEKK3 confirm inactive
Cc1cc(NC(=O)c2cc(C)on2)n(-c2ccccc2)n1	MEKK3 PB1 HTS 74.0[inhibitor] | MEKK2wt confirm inactive | MEKK2mut-MEK5 inactive | MEKK3 confirm inactive
COc1ccc(CCNCC(O)COc2c(C)cccc2C)cc1OC (configuration not stated)	none (no result: ABCB1 inh, ABCG2 block)
CN1CCN(CC(=O)N2CCn3c4c(c5cc(C6CCCCC6)ccc53)CCCC42)CC1 (configuration not stated)	MEKK2 WT-MEK5 253, MEKK2 mut-MEK5 84 | MEKK2wt confirm 215 | MEKK2mut-MEK5 inactive | MEKK3 confirm inactive
O=C(O)c1ccc(N=C2SCC(=O)N2Cc2ccccc2)cc1	none
CC1(C)CC(N=Cc2c(O)n(Cc3ccc4c(c3)OCO4)c(=O)c3ccccc23)CC(C)(C)N1	MEKK2 WT-MEK5 149.0 | MEKK2wt confirm inactive | MEKK2mut-MEK5 inactive | MEKK3 confirm inactive
CCCSc1nc(C)cc(=O)[nH]1	none
CC1CN(C(=O)Cn2cc(SCC(=O)N3CCOCC3)c3ccccc32)CC(C)O1 (configuration not stated)	MEKK2 WT-MEK5 -2.0[inhibitor], MEKK3 PB1 HTS 1.0[inhibitor] (no result: ABCB1 inh, ABCG2 block) | MEKK2wt confirm inactive | MEKK2mut-MEK5 inactive | MEKK3 confirm inactive
Cn1c(N2CCN(C(c3ccccc3)c3ccccc3)CC2)nc2ccccc21	none (no result: ABCB1 inh, ABCG2 block)
CCOC(=O)C1=C(CC)Nc2ccccc2N=C1NC(=O)c1ccc(S(=O)(=O)N2CCCC2)cc1	none
O=C(NCc1ccccc1Br)C1CCCO1 (configuration not stated)	none (no result: ABCB1 inh, ABCG2 block)
CCN1CCN(c2ccc(S(=O)(=O)N3CCOCC3)cc2NC(=O)COc2ccc(F)cc2Cl)CC1	none (no result: ABCB1 inh, ABCG2 block)
C/C(=N\NC(=O)c1ccc2c(c1)OCO2)c1ccc(NC(=O)CCCC(=O)O)cc1	none (no result: ABCB1 inh, ABCG2 block)
O=[N+]([O-])c1cccc(-n2nnnc2CN2CCCCCC2)c1	MEKK3 PB1 HTS 122 | MEKK2wt confirm inactive | MEKK2mut-MEK5 inactive | MEKK3 confirm inactive
COc1ccc(-c2noc(-c3ccccc3C(=O)Nc3cccnc3)n2)cc1	MEKK2 mut-MEK5 26.0 | MEKK2wt confirm inactive | MEKK2mut-MEK5 inactive | MEKK3 confirm inactive
